Series [1] relates to Mus musculus. As to the kind of experiment: Neurotoxicity in mouse assessed as electrically-induced clonic seizures at 100 mg/kg, ip after 0.5 hrs by rotarod test. Format: toxicity, organism-based. Details: dose 100 mg/kg, route intraperitoneal. Particulars: in vivo. An outline of the steps:
(§1)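 Rotorod toxicity in mice given 100 mg/kg i.p., four per time point, alongside the 6 Hz test. The endpoint is inability to maintain balance on the rotorod. Score is N/F, the number of animals showing toxicity over the number tested.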

The subject of series [2] is Mus musculus. The experiment in a line: Anticonvulsant activity in mouse assessed as protection against maximal electroshock-induced seizures at 100 mg/kg, ip after 4 hrs. Format: functional, organism-based. Also noted: dose 100 mg/kg. An outline of the steps: (§2)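 Mouse Test 1: i.p. dosing at 0.01 mL/g. Sets of one, three and one animals receive 30, 100 and 300 mg/kg respectively, each tested at 0.5 h and 4.0 h. Score is N/F, the number of animals protected over the number tested. Screening performed by NINDS following the ADD program protocol.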

Series [3] deals with Mus musculus. As to the kind of experiment: Anticonvulsant activity in mouse assessed as protection against subcutaneous pentylenetetrazole-induced seizures at 100 mg/kg, ip after 4 hrs. Format: functional, organism-based. Details: dose 100 mg/kg.
For series [4], the system named is Mus musculus. As to the kind of experiment: Neurotoxicity in mouse assessed as minimum motor impairment at 300 mg/kg, ip after 4 hrs by rotarod test. It is filed as toxicity, organism-based. Also noted: dose 300 mg/kg, route intraperitoneal. Particulars: in vivo. An outline of the steps: (§3)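 Rotorod test for minimal motor impairment in mice given 30, 100 or 300 mg/kg i.p. at 0.01 mL/g, using sets of one, three and one animals, at 0.5 h and 4.0 h. Animals are observed at each dose and time. Score is N/F, the number showing toxicity over the number tested.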

The test system of series [5] is Mus musculus. The experiment in a line: Anticonvulsant activity in mouse assessed as protection against maximal electroshock-induced seizures at 100 mg/kg, ip after 0.5 hrs. Also noted: dose 100 mg/kg. Format: functional, organism-based. An outline of the steps:
as §2

The nature of series [6]: Octanol-phosphate buffer partition coefficient, log P of the compound. It is filed as physicochemical. The method in brief: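 Octanol and phosphate buffer partition run at room temperature (29 °C). After separation, the phases are membrane-filtered and drug in the aqueous phase is measured by UV. PC = (Ct − Ca)/Ca, where Ct is total drug concentration and Ca is aqueous-phase concentration.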

Series [7] relates to Mus musculus. The experiment in a line: Anticonvulsant activity in mouse assessed as protection against electrically-induced seizure at 100 mg/kg, ip after 4 hrs by 6Hz psychomotor seizure test. It is filed as functional, organism-based. Also noted: dose 100 mg/kg. The method in brief:
(§4)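 Mice pretreated by i.p. injection at 100 mg/kg, then challenged through corneal electrodes at 6 Hz, 32 mA for 3 s, which elicits a psychomotor seizure in 97% of animals. Four mice per time point. Score is N/F, the number of animals protected over the number tested. Testing run under the NINDS Anticonvulsant Screening Program.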

For series [8], the system named is Mus musculus. As to the kind of experiment: Anticonvulsant activity in mouse assessed as protection against maximal electroshock-induced seizures at 30 mg/kg, ip after 4 hrs. Details: dose 30 mg/kg. It is filed as functional, organism-based. The method in brief: as §2
Series [9] has as its system Mus musculus. As to the kind of experiment: Anticonvulsant activity in mouse assessed as protection against maximal electroshock-induced seizures at 300 mg/kg, ip after 0.5 hrs. It is filed as functional, organism-based. Details: dose 300 mg/kg. An outline of the steps: as §2
Series [10] relates to Mus musculus. As to the kind of experiment: Anticonvulsant activity in mouse assessed as protection against electrically-induced seizure at 100 mg/kg, ip after 0.5 hrs by 6Hz psychomotor seizure test. Details: dose 100 mg/kg. Format: functional, organism-based. An outline of the steps: as §4
For series [11], the system named is Mus musculus. As to the kind of experiment: Neurotoxicity in mouse assessed as minimum motor impairment at 100 mg/kg, ip after 0.5 hrs by rotarod test. Format: toxicity, organism-based. Details: dose 100 mg/kg, route intraperitoneal. Particulars: in vivo. The method in brief:
as §3

The subject of series [12] is Mus musculus. The experiment in a line: Neurotoxicity in mouse assessed as electrically-induced clonic seizures at 100 mg/kg, ip after 0.25 hrs by rotarod test. Format: toxicity, organism-based. Also noted: dose 100 mg/kg, route intraperitoneal. Particulars: in vivo. An outline of the steps:
as §1

For series [13], the system named is Mus musculus. The experiment in a line: Neurotoxicity in mouse assessed as minimum motor impairment at 100 mg/kg, ip after 4 hrs by rotarod test. Also noted: dose 100 mg/kg, route intraperitoneal. Particulars: in vivo. Format: toxicity, organism-based. The method in brief:
as §3

For series [14], the system named is Mus musculus. The experiment in a line: Anticonvulsant activity in mouse assessed as protection against subcutaneous pentylenetetrazole-induced seizures at 30 mg/kg, ip after 4 hrs. It is filed as functional, organism-based. Also noted: dose 30 mg/kg.
Series [15] has as its system Mus musculus. The experiment in a line: Anticonvulsant activity in mouse assessed as protection against subcutaneous pentylenetetrazole-induced seizures at 300 mg/kg, ip after 4 hrs. Format: functional, organism-based. Details: dose 300 mg/kg.
Series [16] deals with Mus musculus. As to the kind of experiment: Anticonvulsant activity in mouse assessed as protection against maximal electroshock-induced seizures at 30 mg/kg, ip after 0.5 hrs. It is filed as functional, organism-based. Also noted: dose 30 mg/kg. The method in brief:
as §2

The subject of series [17] is Mus musculus. As to the kind of experiment: Anticonvulsant activity in mouse assessed as protection against subcutaneous pentylenetetrazole-induced seizures at 100 mg/kg, ip after 0.5 hrs. Details: dose 100 mg/kg. Format: functional, organism-based.
Series [18] has as its system Mus musculus. The experiment in a line: Neurotoxicity in mouse assessed as electrically-induced clonic seizures at 100 mg/kg, ip after 1 hr by rotarod test. Format: toxicity, organism-based. Details: dose 100 mg/kg, route intraperitoneal. Particulars: in vivo. An outline of the steps: as §1
The test system of series [19] is Mus musculus. As to the kind of experiment: Neurotoxicity in mouse assessed as electrically-induced clonic seizures at 100 mg/kg, ip after 2 hrs by rotarod test. Also noted: dose 100 mg/kg, route intraperitoneal. It is filed as toxicity, organism-based. Particulars: in vivo. An outline of the steps: as §1
Series [20] relates to Mus musculus. As to the kind of experiment: Anticonvulsant activity in mouse assessed as protection against electrically-induced seizure at 100 mg/kg, ip after 0.25 hrs by 6Hz psychomotor seizure test. Also noted: dose 100 mg/kg. It is filed as functional, organism-based. An outline of the steps:
as §4

For series [21], the system named is Mus musculus. The experiment in a line: Neurotoxicity in mouse assessed as minimum motor impairment at 300 mg/kg, ip after 0.5 hrs by rotarod test. It is filed as toxicity, organism-based. Also noted: dose 300 mg/kg, route intraperitoneal. Particulars: in vivo. The method in brief: as §3
In series [22] the test system is Mus musculus. As to the kind of experiment: Anticonvulsant activity in mouse assessed as protection against electrically-induced seizure at 100 mg/kg, ip after 2 hrs by 6Hz psychomotor seizure test. Details: dose 100 mg/kg. Format: functional, organism-based. An outline of the steps: as §4
The test system of series [23] is Mus musculus. As to the kind of experiment: Neurotoxicity in mouse assessed as minimum motor impairment at 30 mg/kg, ip after 4 hrs by rotarod test. It is filed as toxicity, organism-based. Details: dose 30 mg/kg, route intraperitoneal. Particulars: in vivo. An outline of the steps:
as §3

For series [24], the system named is Mus musculus. As to the kind of experiment: Neurotoxicity in mouse assessed as electrically-induced clonic seizures at 100 mg/kg, ip after 4 hrs by rotarod test. Format: toxicity, organism-based. Details: dose 100 mg/kg, route intraperitoneal. Particulars: in vivo. The method in brief:
as §1

Series [25] concerns Mus musculus. The experiment in a line: Anticonvulsant activity in mouse assessed as protection against subcutaneous pentylenetetrazole-induced seizures at 30 mg/kg, ip after 0.5 hrs. Format: functional, organism-based. Also noted: dose 30 mg/kg.
The subject of series [26] is Mus musculus. The experiment in a line: Neurotoxicity in mouse assessed as minimum motor impairment at 30 mg/kg, ip after 0.5 hrs by rotarod test. Particulars: in vivo. Details: dose 30 mg/kg, route intraperitoneal. It is filed as toxicity, organism-based. An outline of the steps:
as §3

Series [27] deals with Mus musculus. As to the kind of experiment: Anticonvulsant activity in mouse assessed as protection against subcutaneous pentylenetetrazole-induced seizures at 300 mg/kg, ip after 0.5 hrs. It is filed as functional, organism-based. Also noted: dose 300 mg/kg.
Series [28] relates to Mus musculus. The experiment in a line: Anticonvulsant activity in mouse assessed as protection against electrically-induced seizure at 100 mg/kg, ip after 1 hr by 6Hz psychomotor seizure test. It is filed as functional, organism-based. Also noted: dose 100 mg/kg. The method in brief:
as §4

The test system of series [29] is Mus musculus. The experiment in a line: Anticonvulsant activity in mouse assessed as protection against maximal electroshock-induced seizures at 300 mg/kg, ip after 4 hrs. It is filed as functional, organism-based. Details: dose 300 mg/kg. An outline of the steps:
as §2

Activity calls are given as the source filed them. The rule behind the calls is not given here.

Regarding `O=C(NC(=S)Nc1ccccc1)Nc1ccc2c(c1)C(=O)C(=O)N2Cc1ccccc1Cl`, the Activity entry in [1], in series [4], in series [11], in [12], in [13] and in series [18] was “Non-toxic” each time. Further, the Activity result in series [19], in [21], in [23], in series [24] and in [26] was “Non-toxic” each time. Moreover, the outcome in series [2], in series [9], in [10], in series [20], in [27] and in series [28] was Active. Also, the outcome in series [3], in series [5], in series [7], in [8], in series [14] and in [15] was inactive. Besides, the result in series [16], in [17], in series [22] and in series [25] was inactive. The compound also gave a logP in series [6] of 3.18.
For the compound `O=C(NC(=S)Nc1ccccc1)Nc1ccc2c(c1)C(=O)C(=O)N2Cc1ccccc1`, the outcome in series [2], in series [3], in series [5], in [8], in series [9] and in series [14] was inactive. The outcome in [15], in series [16], in [17], in series [25], in [27] and in [29] was inactive. Besides, the Activity result in series [4], in [11], in series [13], in series [21], in [23] and in series [26] was “Non-toxic” each time. In series [6], this compound showed a logP of 2.48.
`Cc1ccc(NC(=S)NC(=O)Nc2ccc3c(c2)C(=O)C(=O)N3Cc2ccccc2Cl)cc1`: the result in series [2], in series [3], in [5], in series [8], in series [9] and in series [14] was inactive. The outcome in series [15], in series [16], in series [17], in series [25], in series [27] and in [29] was inactive. Also, the Activity result in series [4], in series [11], in series [13], in series [21], in series [23] and in series [26] was “Non-toxic” in each case. The same compound gave a logP in [6] of 3.73.
On to `COc1cccc(NC(=S)NC(=O)Nc2ccc3c(c2)C(=O)C(=O)N3Cc2ccccc2Cl)c1`, for which the result in series [2], in series [3], in series [5], in series [8], in [9] and in series [14] was inactive. The outcome in series [15], in series [16], in [17], in [25], in [27] and in series [29] was inactive. The Activity result in series [4], in [11], in series [13], in series [21], in [23] and in series [26] was “Non-toxic” throughout. For the same compound, in [6], the logP is 3.19.
As for `Cc1ccc(NC(=S)NC(=O)Nc2ccc3c(c2)C(=O)C(=O)N3Cc2ccccc2)cc1`, the result in series [2], in series [3], in series [5], in series [8], in series [9] and in [14] was inactive. For the same compound, the result in [15], in series [16], in [17], in [25], in series [27] and in [29] was inactive. Moreover, the Activity result in [4], in series [11], in series [13], in series [21], in [23] and in series [26] was “Non-toxic” in each case. In [6], this compound returned a lipophilicity (logP) of 2.96.
Regarding `COc1ccccc1NC(=S)NC(=O)Nc1ccc2c(c1)C(=O)C(=O)N2Cc1ccccc1Cl`, the outcome in [2], in [3], in series [5], in series [8], in [9] and in series [14] was inactive. For the same compound, the outcome in series [15], in [16], in series [17], in [25], in series [27] and in [29] was inactive. For the same compound, the Activity result in series [4], in series [11], in series [13], in series [21], in series [23] and in [26] was “Non-toxic” in each case. Also, the logP in [6] turned out to be 3.18.
With `COc1ccccc1NC(=S)NC(=O)Nc1ccc2c(c1)C(=O)C(=O)N2Cc1ccccc1`, the result in series [2], in [3], in [5], in series [8], in series [14] and in series [15] was inactive. In addition, the result in series [16], in series [17], in series [25] and in series [27] was inactive. Also, the Activity result in [4], in [11], in [13], in series [21], in series [23] and in series [26] was “Non-toxic” each time. This compound came in with a logP in series [6] of 2.38. In addition, the outcome in series [9] and in series [29] was Active.
